The species entered for one assay is Mus musculus. Description: Inhibition of cap/HCV-mediated translation in mouse Krebs2 cell free extract expressing FF/HCV/IRES-Ren mRNA reporter transcript assessed as reduction in luciferase production at 20 uM after 60 mins. In kind it is functional. In a few lines:
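Compound stocks were 10 mM in DMSO, diluted to 200 μM in water, and tested at a final 20 μM in Krebs-2 translation extracts. The extracts were programmed with bicistronic Firefly–HCV IRES–Renilla luciferase mRNA. Reactions ran for 60 min at 30 °C, after which luciferase activities were measured.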

Another assay concerns MDA-MB-231. Description: Cytotoxicity against human MDA-MB-231 cells assessed as reduction in cell viability after 72 hrs by alamarBlue assay. It is filed as functional, cell-based. The conditions noted are these: MDA-MB-231, 72 h. In a few lines:
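MDA-MB-231 cells grown in DMEM with 10% FBS, 2 mM L-glutamine, penicillin/streptomycin, 37 °C, 5% CO2. Seeded at 10⁴ cells/well, preincubated 24 h, then compound or DMSO vehicle (0.1% or 1.0% v/v) for 72 h. Viability by Alamar Blue, absorbance at 570 nm (600 nm reference), as % of vehicle control; six replicates, at least six independent experiments.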
Background: The colour change of resazurin is a common sign of viable cells or microbes.

For the next assay, the system named is B16. Briefly: Cytotoxicity against mouse B16 cells assessed as reduction in cell viability by MTT assay. It is filed as functional, cell-based. (In general: Tetrazolium assays rely on reduction of a dye to a coloured formazan, in cell work by metabolically active cells.)
A short description of assay [1]: Cytotoxicity against mouse C26 cells assessed as reduction in cell viability by MTT assay. In kind it is functional, cell-based.
The test system of another assay is HepG2. Description: Cytotoxicity against human HepG2 cells assessed as reduction in cell viability by MTT assay. It is filed as functional, cell-based.
For assay [2], the system named is Lewis lung carcinoma cell line. Briefly: Cytotoxicity against mouse LL/2 cells assessed as reduction in cell viability by MTT assay. It is filed as functional, cell-based.

Calls of active or inactive are those of the source. The calls are words filed in the database; no cut-off is given here.

As to `COc1ccc2c(c1)O[C@@H]1COc3cc4c(cc3[C@]1(O)C2=O)OCO4`, in the assay listed under Mus musculus, the inhibition entry is “inactive”.
As to `COc1ccc2c(c1)O[C@@H]1COc3cc4c(cc3[C@@]1(O)C2=O)OCO4`, the inhibition result in the assay filed under Mus musculus is “inactive”.
Same read-out and setting: with `COc1cc2c(cc1-c1coc3cc(O)ccc3c1=O)OCO2` the entry was “inactive”.
Turning to `COc1cc2c(cc1-c1coc3c(CC=C(C)C)c(OC)c(OC)cc3c1=O)OCO2`, the IC50 in the assay with MDA-MB-231 is > 235 µM. Further, in the assay filed under Mus musculus, the inhibition result is “inactive”.
With `COc1cc2occ(-c3cc4c(cc3OC)OCO4)c(=O)c2cc1OC`, in the assay listed under Mus musculus, the inhibition entry is “inactive”.
Take `COc1cc2c(cc1OC)-c1c(oc3c4c(ccc3c1=O)OC(C)(C)C=C4)CO2` [DEHYDRODEGUELIN]: the IC50 (in the assay on B16; in assay [1]; in the assay with HepG2; in assay [2]) was 0.56 to 16 µM in each case. In addition, in the assay listed under Mus musculus, the inhibition result is “inactive”.
As for `COc1ccc(-c2coc3cc(OCC=C(C)C)ccc3c2=O)cc1`, the IC50 in the assay with MDA-MB-231 stood at 33.3 µM. Also, the inhibition result in the assay listed under Mus musculus is “inactive”.
The matching figures for `CC(C)=CCOc1ccc2c(=O)c(-c3ccc4c(c3)OCO4)coc2c1`: 154 µM and “inactive”.
`COc1ccc2c(c1)O[C@@H]1COc3cc(OC)c(OC)cc3[C@@H]1C2=O`: in the assay filed under Mus musculus, the inhibition entry was “inactive”.
Take `COc1cc2c(cc1OC)[C@]1(O)C(=O)c3ccc4c(c3O[C@@H]1CO2)C=CC(C)(C)O4` [TEPHROSIN]: the concentration for half-maximal inhibition (IC50) (with B16; in assay [1]; in the assay with HepG2; in assay [2]) was 1.35 to 9.85 µM throughout. In addition, the inhibition entry in the assay listed under Mus musculus is “inactive”.
As for `COc1ccc2c(=O)c(-c3cc(OC)c4c(c3OC)OCO4)coc2c1`, the IC50 in the assay with MDA-MB-231 is 168 µM. Also, in the assay listed under Mus musculus, the inhibition entry is “inactive”.
On the same counts, the results for `COc1ccc2c(c1)O[C@@H]1COc3cc4c(cc3[C@@H]1C2=O)OCO4` are 93.8 µM and “inactive”.
Consider `COc1ccc2c(c1)O[C@@H]1COc3cc(OC)c(OC)cc3[C@]1(O)C2=O`, for which the inhibition entry in the assay listed under Mus musculus was “inactive”.
Same read-out and setting: to `COc1ccc2c(c1)O[C@@H]1COc3c(cc(OC)c4c3OCO4)[C@]1(O)C2=O` belongs “inactive”.

The IC50 is the midpoint of a concentration-inhibition curve.

Source of the values: ChEMBL document CHEMBL4190232, “Isoflavones and Rotenoids from the Leaves of Millettia oblata ssp. teitensis” (J Nat Prod, 2017).
